Test results reported in ChEMBL document CHEMBL2429859, “Inhibiting aberrant signal transducer and activator of transcription protein activation with tetrapodal, small molecule Src homology 2 domain binders: promising agents against multiple myeloma” (J Med Chem, 2013).
Active and inactive are the calls of the source. The rule behind the calls is not given here.

Assays:
[1] = target: T1, Tyrosine-protein kinase JAK3 (Homo sapiens) (UniProt P52333); assay: Inhibition of JAK3 JH1 domain (unknown origin) assessed as residual activity at 5 uM relative to control
T1 sequence (whole entry): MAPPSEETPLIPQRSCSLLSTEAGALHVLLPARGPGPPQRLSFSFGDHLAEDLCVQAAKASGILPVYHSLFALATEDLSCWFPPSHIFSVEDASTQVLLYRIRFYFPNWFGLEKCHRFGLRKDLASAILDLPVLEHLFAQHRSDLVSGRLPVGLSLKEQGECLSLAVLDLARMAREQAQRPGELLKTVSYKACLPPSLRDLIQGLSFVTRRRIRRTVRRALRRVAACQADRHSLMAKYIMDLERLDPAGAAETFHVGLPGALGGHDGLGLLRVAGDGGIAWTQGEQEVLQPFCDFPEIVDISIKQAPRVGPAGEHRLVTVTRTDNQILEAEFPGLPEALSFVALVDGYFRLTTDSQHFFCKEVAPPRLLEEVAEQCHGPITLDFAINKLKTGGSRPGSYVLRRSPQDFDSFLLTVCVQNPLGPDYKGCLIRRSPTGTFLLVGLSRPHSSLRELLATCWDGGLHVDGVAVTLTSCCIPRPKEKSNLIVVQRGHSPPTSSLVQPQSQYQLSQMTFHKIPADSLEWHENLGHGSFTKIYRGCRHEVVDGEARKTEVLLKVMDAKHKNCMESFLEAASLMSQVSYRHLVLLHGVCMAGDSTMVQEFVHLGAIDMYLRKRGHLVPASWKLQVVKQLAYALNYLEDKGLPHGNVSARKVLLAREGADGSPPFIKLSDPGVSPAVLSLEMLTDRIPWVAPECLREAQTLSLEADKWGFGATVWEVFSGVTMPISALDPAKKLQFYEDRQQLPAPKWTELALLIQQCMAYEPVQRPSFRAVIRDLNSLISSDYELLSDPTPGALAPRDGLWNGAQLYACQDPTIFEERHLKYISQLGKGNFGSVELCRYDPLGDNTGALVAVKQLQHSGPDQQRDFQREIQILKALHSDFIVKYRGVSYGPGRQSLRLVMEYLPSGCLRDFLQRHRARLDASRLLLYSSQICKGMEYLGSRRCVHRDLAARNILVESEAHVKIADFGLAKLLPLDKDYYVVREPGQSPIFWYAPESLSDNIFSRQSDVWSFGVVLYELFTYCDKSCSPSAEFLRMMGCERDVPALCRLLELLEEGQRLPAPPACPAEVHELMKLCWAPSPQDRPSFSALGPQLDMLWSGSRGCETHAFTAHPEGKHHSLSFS
Method in brief: (§1)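 Kinase profiling used a KinomeScan at 5 µM across 132 kinases, including 37 with SH2 domains.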

[2] = target: Signal transducer and activator of transcription 3 (Homo sapiens, UniProt P40763); assay: Inhibition of Stat3-mediated luciferase expression in human 8226 cells at 15 to 30 uM after 6 hrs relative to control; type: cell-based
Method in brief: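 Myeloma cells stably carried a Stat3-driven firefly luciferase reporter (puromycin-selected) and a CMV-driven Renilla luciferase internal control (hygromycin-selected), each selected for 2 weeks. After drug treatment, dual luciferase activity was read as relative luciferase units, firefly/Renilla.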

JJN-3 [3] = assay: Inhibition of total Stat3 level in human JJN-3 cells at 10 to 30 uM after 6 hrs by Western blot analysis; type: functional, cell-based
Method in brief: (§2)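 Treated cells were washed in cold PBS and lysed 30 min on ice in Tris-HCl pH 7.4/NaCl/EDTA/1% NP-40 with PMSF, vanadate and protease inhibitors. Lysates were Bradford-normalized, and 10-30 µg protein was run on 7-10% SDS-PAGE and transferred to PVDF. Blots were blocked in 5% BSA/TBST, probed overnight at 4 °C, then with HRP secondary, and detected by ECL.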

[4] = Cytotoxicity against CD138-positive BMNC isolated from multiple myeloma patient assessed as cell viability at 20 uM; type: functional; settings: Homo sapiens, read-out: Activity
Method in brief: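 Bone marrow mononuclear cells were isolated by Ficoll-Paque separation from 6 myeloma patient aspirates, cultured, and treated with compound. Cells were stained for CD138 and Annexin V, and the decrease in CD138+ (myeloma) and CD138- (non-myeloma) populations was reported.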

[5] = Cytotoxicity against BMNC isolated from multiple myeloma patient assessed as inhibition of hematopoietic progenitor colony formation at 30 uM; settings: human
[6] = target: Tyrosine-protein kinase JAK2 (Homo sapiens) (UniProt O60674); assay: Inhibition of JAK2 JH1 domain (unknown origin) assessed as residual activity at 5 uM relative to control; method in brief: as §1
[7] = target: Tyrosine-protein kinase JAK1 (Homo sapiens) (UniProt P23458); assay: Inhibition of JAK1 (unknown origin) assessed as residual activity at 5 uM relative to control; method in brief: as §1
JJN-3 [8] = assay: Induction of apoptosis in human JJN-3 cells at 10 to 20 uM by annexin V/propidium iodide staining-based flow cytometric analysis; type: functional, cell-based
Method in brief: (§3)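 Apoptosis was measured by flow cytometry of Annexin V and propidium iodide staining. Viable, early apoptotic and late apoptotic cells were scored by quadrant, with time points at 24 and 48 h.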

JJN-3 [9] = assay: Induction of apoptosis in human JJN-3 cells assessed as induction of PARP cleavage at 10 to 30 uM by Western blot analysis; type: functional, cell-based; method in brief: as §2
RPMI-8226 [10] = assay: Induction of apoptosis in human RPMI8226 cells at 10 to 20 uM by annexin V/propidium iodide staining-based flow cytometric analysis; type: functional, cell-based; settings: TDE = time-dependent effect; method in brief: as §3
RPMI-8226 [11] = assay: Induction of apoptosis in human RPMI8226 cells at 10 to 15 uM by annexin V/propidium iodide staining-based flow cytometric analysis; type: functional, cell-based; settings: TDE = time-dependent effect; method in brief: as §3
XG6 [12] = assay: Induction of apoptosis in human XG6 cells at 10 to 15 uM by annexin V/propidium iodide staining-based flow cytometric analysis; type: functional, cell-based; method in brief: as §3
XG6 [13] = assay: Cytotoxicity against human XG6 cells assessed as cell viability at 7.5 uM after 72 hrs by MTT assay; type: functional, cell-based
Method in brief: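 Myeloma lines were seeded at 1-3 x 10^4 cells per well onto compound or vehicle, in triplicate, and cultured 72 h at 37 °C in 5% CO2. Viability was measured colorimetrically by MTT assay relative to DMSO control. EC50 was fitted to a standard dose-response curve where applicable.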

JJN-3 [14] = assay: Induction of apoptosis in human JJN-3 cells at 10 to 15 uM by annexin V/propidium iodide staining-based flow cytometric analysis; type: functional, cell-based; method in brief: as §3
JJN-3 [15] = assay: Induction of apoptosis in human JJN-3 cells assessed as induction of PARP cleavage at 5 to 10 uM by Western blot analysis; type: functional, cell-based; method in brief: as §2

Signal transducer and activator of transcription 3, sequence (P40763 whole entry): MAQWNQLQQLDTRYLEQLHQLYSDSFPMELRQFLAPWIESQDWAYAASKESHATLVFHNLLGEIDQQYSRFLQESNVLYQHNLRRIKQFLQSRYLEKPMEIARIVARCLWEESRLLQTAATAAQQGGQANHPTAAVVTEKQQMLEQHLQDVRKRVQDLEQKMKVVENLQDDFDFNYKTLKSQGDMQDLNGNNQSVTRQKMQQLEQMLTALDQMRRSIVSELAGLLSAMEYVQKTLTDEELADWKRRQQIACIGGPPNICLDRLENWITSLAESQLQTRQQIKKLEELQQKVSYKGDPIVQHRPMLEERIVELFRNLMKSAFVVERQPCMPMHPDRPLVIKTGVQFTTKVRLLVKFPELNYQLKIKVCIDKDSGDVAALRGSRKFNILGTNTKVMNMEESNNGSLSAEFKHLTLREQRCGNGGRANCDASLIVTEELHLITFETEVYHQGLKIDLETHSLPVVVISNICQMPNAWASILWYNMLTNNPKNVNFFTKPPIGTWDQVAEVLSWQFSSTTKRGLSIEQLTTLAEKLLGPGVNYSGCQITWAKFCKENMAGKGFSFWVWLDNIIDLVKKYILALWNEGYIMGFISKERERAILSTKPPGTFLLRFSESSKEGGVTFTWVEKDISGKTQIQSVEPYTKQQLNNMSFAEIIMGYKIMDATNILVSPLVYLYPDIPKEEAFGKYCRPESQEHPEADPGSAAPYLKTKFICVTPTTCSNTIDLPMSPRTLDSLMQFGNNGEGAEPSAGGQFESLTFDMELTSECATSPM
Tyrosine-protein kinase JAK2 (Homo sapiens), sequence (O60674 whole entry, the tested form may be a part): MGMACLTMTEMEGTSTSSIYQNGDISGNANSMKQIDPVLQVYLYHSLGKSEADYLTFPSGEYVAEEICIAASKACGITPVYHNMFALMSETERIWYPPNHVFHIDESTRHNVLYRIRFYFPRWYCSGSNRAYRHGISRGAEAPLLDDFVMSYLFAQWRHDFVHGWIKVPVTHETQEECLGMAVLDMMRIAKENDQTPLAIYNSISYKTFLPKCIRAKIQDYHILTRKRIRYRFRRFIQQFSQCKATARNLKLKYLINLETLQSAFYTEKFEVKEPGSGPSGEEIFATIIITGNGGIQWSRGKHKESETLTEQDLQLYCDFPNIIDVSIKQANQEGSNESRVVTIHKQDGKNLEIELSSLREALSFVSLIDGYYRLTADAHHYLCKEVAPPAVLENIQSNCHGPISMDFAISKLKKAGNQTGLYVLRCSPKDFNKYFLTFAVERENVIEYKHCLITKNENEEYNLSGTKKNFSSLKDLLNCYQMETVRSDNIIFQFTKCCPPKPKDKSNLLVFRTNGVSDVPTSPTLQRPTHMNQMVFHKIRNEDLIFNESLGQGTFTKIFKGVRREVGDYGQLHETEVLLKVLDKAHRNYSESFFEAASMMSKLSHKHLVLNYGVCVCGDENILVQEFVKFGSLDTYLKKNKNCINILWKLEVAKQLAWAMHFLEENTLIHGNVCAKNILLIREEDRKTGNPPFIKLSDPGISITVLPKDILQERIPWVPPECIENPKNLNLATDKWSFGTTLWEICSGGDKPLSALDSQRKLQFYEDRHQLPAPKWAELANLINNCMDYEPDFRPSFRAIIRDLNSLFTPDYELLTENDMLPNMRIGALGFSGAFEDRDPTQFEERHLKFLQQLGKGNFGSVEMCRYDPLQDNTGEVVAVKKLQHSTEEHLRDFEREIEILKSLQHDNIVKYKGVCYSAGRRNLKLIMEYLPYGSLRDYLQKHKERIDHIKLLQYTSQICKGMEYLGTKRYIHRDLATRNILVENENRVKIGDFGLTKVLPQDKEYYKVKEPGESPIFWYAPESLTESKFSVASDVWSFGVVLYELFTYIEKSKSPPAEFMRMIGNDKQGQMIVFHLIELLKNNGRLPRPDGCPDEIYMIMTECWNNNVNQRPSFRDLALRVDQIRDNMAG
Tyrosine-protein kinase JAK1 (Homo sapiens), sequence (P23458 whole entry): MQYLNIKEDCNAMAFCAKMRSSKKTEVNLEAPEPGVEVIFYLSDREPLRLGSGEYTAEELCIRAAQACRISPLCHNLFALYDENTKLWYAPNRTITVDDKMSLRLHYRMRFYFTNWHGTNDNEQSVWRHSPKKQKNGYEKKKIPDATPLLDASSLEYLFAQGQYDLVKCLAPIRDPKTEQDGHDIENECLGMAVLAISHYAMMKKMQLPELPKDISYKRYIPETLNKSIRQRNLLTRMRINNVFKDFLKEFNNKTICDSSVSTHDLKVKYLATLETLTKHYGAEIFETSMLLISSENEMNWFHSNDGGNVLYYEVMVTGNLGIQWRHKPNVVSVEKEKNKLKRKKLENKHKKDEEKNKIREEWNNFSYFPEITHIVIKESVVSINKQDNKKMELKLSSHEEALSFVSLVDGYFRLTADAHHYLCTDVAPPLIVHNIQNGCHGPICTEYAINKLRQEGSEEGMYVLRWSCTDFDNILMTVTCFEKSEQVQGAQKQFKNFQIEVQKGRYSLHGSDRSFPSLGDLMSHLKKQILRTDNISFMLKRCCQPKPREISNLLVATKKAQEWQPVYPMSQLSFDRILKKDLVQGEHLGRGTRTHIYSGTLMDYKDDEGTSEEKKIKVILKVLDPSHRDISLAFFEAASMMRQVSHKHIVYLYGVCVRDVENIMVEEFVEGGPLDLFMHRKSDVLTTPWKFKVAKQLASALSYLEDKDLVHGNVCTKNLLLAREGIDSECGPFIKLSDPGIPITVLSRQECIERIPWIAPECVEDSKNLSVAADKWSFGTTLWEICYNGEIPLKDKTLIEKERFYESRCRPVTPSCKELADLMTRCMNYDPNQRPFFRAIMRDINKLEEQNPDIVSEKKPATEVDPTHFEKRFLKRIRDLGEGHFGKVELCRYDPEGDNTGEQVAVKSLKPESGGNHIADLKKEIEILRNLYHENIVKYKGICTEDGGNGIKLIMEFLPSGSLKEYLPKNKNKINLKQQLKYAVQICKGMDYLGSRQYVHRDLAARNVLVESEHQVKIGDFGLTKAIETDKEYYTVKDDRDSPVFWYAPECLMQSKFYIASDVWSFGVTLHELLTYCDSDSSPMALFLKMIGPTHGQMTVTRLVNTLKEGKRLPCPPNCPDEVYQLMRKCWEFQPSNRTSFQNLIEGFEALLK

SMILES: Cc1ccc(S(=O)(=O)N(CC(=O)N(Cc2ccc(C3CCCCC3)cc2)c2ccc(C(=O)O)c(O)c2)Cc2ccccc2C(F)(F)F)cc1
- Activity [1]: 84%
- inhibition [2]: 50%
- inhibition (JJN-3 [3]): inactive
- viability at 20 µM [4]: > 50%
- Activity [5]: Non-toxic
- Activity [6]: 84%
- Activity [7]: 84%
- Activity (JJN-3 [8]): Active
- Activity (JJN-3 [9]): Active
- Activity (RPMI-8226 [10]): tde

SMILES: O=C(O)c1ccc(N(Cc2ccc(C3CCCCC3)cc2)C(=O)CN(Cc2ccccc2C(F)(F)F)S(=O)(=O)c2c(F)c(F)c(F)c(F)c2F)cc1O
- Activity (RPMI-8226 [11]): tde
- Activity (XG6 [12]): Active
- Activity (XG6 [13]): Active
- Activity (JJN-3 [14]): Active
- Activity (JJN-3 [15]): Active
